In ChEMBL document CHEMBL4033783, “Adventures in Scaffold Morphing: Discovery of Fused Ring Heterocyclic Checkpoint Kinase 1 (CHK1) Inhibitors” (J Med Chem, 2018):
≈ marks a conversion by molar mass, not a printed value.

Key:
[1] = target: T1, Serine/threonine-protein kinase Chk1 (Homo sapiens, UniProt O14757); test: Inhibition of CHK1 (unknown origin)
T1 sequence (O14757 whole entry): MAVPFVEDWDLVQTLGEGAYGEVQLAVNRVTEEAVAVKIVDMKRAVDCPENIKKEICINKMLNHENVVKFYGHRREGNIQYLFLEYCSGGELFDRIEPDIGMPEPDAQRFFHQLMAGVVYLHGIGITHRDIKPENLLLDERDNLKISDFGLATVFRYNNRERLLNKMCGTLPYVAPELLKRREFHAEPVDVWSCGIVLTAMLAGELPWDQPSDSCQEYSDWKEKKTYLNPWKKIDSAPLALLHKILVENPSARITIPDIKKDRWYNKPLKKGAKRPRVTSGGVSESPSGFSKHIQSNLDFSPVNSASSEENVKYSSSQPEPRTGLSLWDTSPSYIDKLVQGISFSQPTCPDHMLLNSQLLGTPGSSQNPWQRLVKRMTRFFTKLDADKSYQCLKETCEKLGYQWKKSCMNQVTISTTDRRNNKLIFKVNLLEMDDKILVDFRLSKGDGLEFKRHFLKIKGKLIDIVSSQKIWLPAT

[2] = Aqueous solubility of the compound in pH 7.4 phosphate buffer by LC-UV analysis; type: physicochemical
[3] = system: MDA-MB-231; test: Antiproliferative activity against human MDA-MB-231 cells; type: functional; settings: for GI50: Homo sapiens, MDA-MB-231
How it was run: (§1)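 Proliferation-inhibition concentration-response in the tumour cell lines, run as part of a gemcitabine potentiation assay, with the compound tested as a single agent without gemcitabine. Single-agent GI50 and GI25 were derived from the response curves. Values are the mean of two duplicated runs.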

[4] = system: SW-620; test: Antiproliferative activity against human SW620 cells; type: functional; settings: for GI50: Homo sapiens, SW-620; how it was run: as §1
[5] = system: NCI-H460; test: Antiproliferative activity against human H460 cells harboring dominant negative p53 construct; type: functional; settings: for GI50: Homo sapiens, NCI-H460; how it was run: as §1
[6] = target: Voltage-gated inwardly rectifying potassium channel KCNH2 (Homo sapiens, UniProt Q12809)
[7] = target: T2, Serine/threonine-protein kinase Chk1 (Homo sapiens) (UniProt O14757)
T2 sequence (whole entry): T1 sequence (O14757 whole entry)

[8] = target: T2, Serine/threonine-protein kinase Chk1 (Homo sapiens); remark: listed apart in the source
[9] = target: T2, Serine/threonine-protein kinase Chk1 (Homo sapiens); remark: listed apart in the source
[10] = Intrinsic clearance in Sprague-Dawley rat liver microsomes at […] after 2 mins in presence of NADPH by HPLC analysis; type: ADME, Microsome
[11] = system: Liver; test: Intrinsic clearance in human liver microsomes; type: ADME, microsome
[12] = Half life in iv dosed mouse plasma; type: ADME, organism-based
[13] = Half life in iv dosed rat plasma; type: ADME, organism-based
[14] = Clearance in iv dosed mouse plasma; type: ADME, organism-based
[15] = Clearance in iv dosed rat plasma; type: ADME, organism-based
[16] = Clearance in iv dosed dog plasma; type: ADME, organism-based, Canis lupus familiaris
[17] = Half life in iv dosed dog plasma; type: ADME, organism-based, Canis lupus familiaris
[18] = Volume of distribution at steady state in iv dosed dog plasma; type: ADME, organism-based, Canis lupus familiaris; settings: read-out: Vdss
[19] = Volume of distribution at steady state in iv dosed mouse plasma; type: ADME, organism-based; settings: read-out: Vdss
[20] = Volume of distribution at steady state in iv dosed rat plasma; type: ADME, organism-based; settings: read-out: Vdss
[21] = system: HCT-116; test: Abrogation of topotecan-induced G2 phase arrest in human HCT116 cells xenografted in mouse hollow fiber model assessed as ratio of cell levels at G2 phase to G1 phase at 10 mg/kg, iv after 30 hrs relative to control; type: functional

Voltage-gated inwardly rectifying potassium channel KCNH2, sequence (Q12809 whole entry): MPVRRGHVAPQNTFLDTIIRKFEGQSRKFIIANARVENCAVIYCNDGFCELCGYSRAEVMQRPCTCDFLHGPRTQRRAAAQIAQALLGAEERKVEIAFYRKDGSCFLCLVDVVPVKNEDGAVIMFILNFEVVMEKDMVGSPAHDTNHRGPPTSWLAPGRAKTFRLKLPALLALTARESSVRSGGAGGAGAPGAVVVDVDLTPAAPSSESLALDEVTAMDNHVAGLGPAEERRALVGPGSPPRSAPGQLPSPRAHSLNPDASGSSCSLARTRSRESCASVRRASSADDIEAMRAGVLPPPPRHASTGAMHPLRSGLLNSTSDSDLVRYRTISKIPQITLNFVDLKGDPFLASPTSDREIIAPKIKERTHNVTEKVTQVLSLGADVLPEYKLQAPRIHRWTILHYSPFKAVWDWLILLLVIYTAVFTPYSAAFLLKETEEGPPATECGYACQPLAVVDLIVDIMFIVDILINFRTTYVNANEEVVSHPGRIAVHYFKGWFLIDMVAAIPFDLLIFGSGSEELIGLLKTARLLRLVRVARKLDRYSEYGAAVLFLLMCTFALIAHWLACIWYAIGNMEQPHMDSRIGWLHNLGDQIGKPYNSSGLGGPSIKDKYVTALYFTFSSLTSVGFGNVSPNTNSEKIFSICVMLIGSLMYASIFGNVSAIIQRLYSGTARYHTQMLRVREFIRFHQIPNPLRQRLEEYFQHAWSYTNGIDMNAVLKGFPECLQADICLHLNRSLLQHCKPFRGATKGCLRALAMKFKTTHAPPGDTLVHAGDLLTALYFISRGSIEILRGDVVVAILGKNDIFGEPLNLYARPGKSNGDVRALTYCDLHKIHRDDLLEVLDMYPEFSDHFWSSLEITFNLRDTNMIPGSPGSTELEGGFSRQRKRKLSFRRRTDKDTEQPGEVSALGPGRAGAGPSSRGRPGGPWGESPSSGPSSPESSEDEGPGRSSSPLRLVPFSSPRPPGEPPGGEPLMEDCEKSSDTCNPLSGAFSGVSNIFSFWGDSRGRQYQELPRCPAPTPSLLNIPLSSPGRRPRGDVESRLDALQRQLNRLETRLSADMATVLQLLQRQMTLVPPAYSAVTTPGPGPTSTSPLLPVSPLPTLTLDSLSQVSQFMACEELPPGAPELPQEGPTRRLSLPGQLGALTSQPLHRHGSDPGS

SMILES: Cn1cc(-c2cc3c(N[C@H]4CCCNC4)ncc(C(N)=O)c3s2)cn1
- IC50 [1]: 6 nM

SMILES: NC(=O)c1cnc(N[C@H]2CCCNC2)c2cc(-c3ccccc3)oc12
- IC50 [1]: 330 nM
- solubility [2]: > 1000 µM

SMILES: NC(=O)Nc1sc(-c2ccccc2)cc1C(=O)N[C@H]1CCCNC1
- solubility [2]: > 2000 µM
- GI25 [3]: 300 nM
- GI50 [3]: 596 nM
- GI25 [4]: 420 nM
- GI50 [4]: 839 nM
- GI25 [5]: 620 nM
- GI50 [5]: 1230 nM
- IC50 [6]: > 31600 nM
- PF [7]: 9
- PF [8]: 11
- PF [9]: 67

SMILES: NC(=O)c1cnc(N[C@H]2CCCNC2)c2sc(-c3cccc(F)c3)cc12
- IC50 [1]: 6800 nM

SMILES: NC(=O)c1cnc(O[C@H]2CCCNC2)c2cc(-c3ccccc3)sc12
- IC50 [1]: 83 nM
- intrinsic clearance [10]: > 120 µL/min/mg
- intrinsic clearance (CLint) [11]: 35 µL/min/mg

SMILES: NC(=O)c1ccc(N[C@H]2CCCNC2)c2cc(-c3ccc(Cl)cc3)[nH]c12
- IC50 [1]: 15 nM
- solubility [2]: 320 µM (≈ 118 µg/mL)
- IC50 [6]: 4100 nM

SMILES: CCN(c1ncc(C(N)=O)c2sc(-c3ccccc3)cc12)[C@H]1CCCNC1
- IC50 [1]: 35 nM
- IC50 [6]: 2400 nM

SMILES: NC(=O)c1ccc(N[C@H]2CCCNC2)c2cc(-c3ccc(F)cc3)[nH]c12
- IC50 [1]: 23 nM
- solubility [2]: 380 µM (≈ 134 µg/mL)
- IC50 [6]: 6700 nM

SMILES: NC(=O)c1cnc(N[C@H]2CCCNC2)c2cc(-c3cn[nH]c3)sc12
- IC50 [1]: 20 nM

SMILES: C[C@@H]1CC[C@H](Nc2ncc(C(N)=O)c3sc(-c4ccccc4)cc23)[C@H](C)N1 (racemic)
- IC50 [1]: 12 nM
- IC50 [6]: 8400 nM

SMILES: NC(=O)c1ccc(N[C@H]2CCCNC2)c2cc(-c3ccccc3)[nH]c12
- IC50 [1]: 31 nM
- solubility [2]: 280 µM (≈ 93.6 µg/mL)
- intrinsic clearance [10]: 120 µL/min/mg
- intrinsic clearance (CLint) [11]: 21 µL/min/mg
- IC50 [6]: 11600 nM

SMILES: C[C@H]1NCCC[C@@H]1Nc1ncc(C(N)=O)c2sc(-c3ccccc3)cc12
- IC50 [1]: 6 nM
- intrinsic clearance [10]: < 10 µL/min/mg
- intrinsic clearance (CLint) [11]: < 5 µL/min/mg
- GI25 [3]: 150 nM
- GI50 [3]: 306 nM
- GI25 [4]: 360 nM
- GI50 [4]: 725 nM
- half-life [12]: 3.4 h
- half-life [13]: 5.1 h
- clearance [14]: 29 mL/min/kg
- clearance [15]: 105 mL/min/kg
- clearance [16]: 10 mL/min/kg
- half-life [17]: 9.4 h
- Vd [18]: 7.1 L/kg
- Vd [19]: 4.6 L/kg
- Vd [20]: 24 L/kg
- IC50 [6]: > 31600 nM
- PF [7]: 5
- PF [8]: 11
- PF [9]: 124

SMILES: CN1CCC[C@H](Nc2ncc(C(N)=O)c3sc(-c4ccccc4)cc23)C1
- IC50 [1]: 140 nM

SMILES: NC(=O)c1cnc(N[C@H]2CCCNC2)c2cc(-c3ccccc3)sc12
- IC50 [1]: 7 nM
- solubility [2]: > 1000 µM
- intrinsic clearance [10]: 32 µL/min/mg
- intrinsic clearance (CLint) [11]: 9.2 µL/min/mg
- GI25 [3]: 270 nM
- GI50 [3]: 536 nM
- GI25 [4]: 490 nM
- GI50 [4]: 970 nM
- GI25 [5]: 900 nM
- GI50 [5]: 1800 nM
- half-life [12]: 1.5 h
- half-life [13]: 3.1 h
- clearance [14]: 45 mL/min/kg
- clearance [15]: 295 mL/min/kg
- clearance [16]: 11 mL/min/kg
- half-life [17]: 5.4 h
- Vd [18]: 3.7 L/kg
- Vd [19]: 4 L/kg
- Vd [20]: 75 L/kg
- Ratio [21]: 3.2
- IC50 [6]: 19700 nM
- PF [7]: 5
- PF [8]: 12
- PF [9]: 28

SMILES: NC(=O)c1cnc(N[C@H]2CNCC[C@@H]2O)c2cc(-c3ccccc3)sc12 (racemic)
- IC50 [1]: 10 nM
- IC50 [6]: > 31600 nM

SMILES: NC(=O)c1cnc(N[C@H]2CCCNC2)c2sc(-c3ccccc3)cc12
- IC50 [1]: 2600 nM
- IC50 [6]: > 31600 nM

SMILES: CN(c1ncc(C(N)=O)c2sc(-c3ccccc3)cc12)[C@H]1CCCNC1
- IC50 [1]: 25 nM
- intrinsic clearance [10]: 37 µL/min/mg
- intrinsic clearance (CLint) [11]: 10 µL/min/mg
- IC50 [6]: 2700 nM

SMILES: NC(=O)c1cnc(N[C@H]2CCCNC2)c2cc(-c3cccc(F)c3)sc12
- IC50 [1]: 12 nM
- solubility [2]: 334 µM (≈ 124 µg/mL)
- GI25 [3]: 320 nM
- GI50 [3]: 641 nM
- GI25 [4]: 420 nM
- GI50 [4]: 841 nM
- GI25 [5]: 1450 nM
- GI50 [5]: 2900 nM
- half-life [12]: 8.5 h
- half-life [13]: 4.4 h
- clearance [14]: 28 mL/min/kg
- clearance [15]: 196 mL/min/kg
- clearance [16]: 10 mL/min/kg
- half-life [17]: 5.1 h
- Vd [18]: 4.4 L/kg
- Vd [19]: 4.6 L/kg
- Vd [20]: 54.3 L/kg
- PF [7]: 4
- PF [8]: 11
- PF [9]: 38

SMILES: NC(=O)c1cnc(N(CCO)[C@H]2CCCNC2)c2cc(-c3ccccc3)sc12
- IC50 [1]: 79 nM
- IC50 [6]: > 31600 nM

SMILES: C[C@@H]1CC[C@H](Nc2ncc(C(N)=O)c3sc(-c4ccccc4)cc23)CN1 (racemic)
- IC50 [1]: 21 nM

SMILES: NC(=O)c1ccc(N[C@H]2CCCNC2)c2cc(-c3cccc(F)c3)[nH]c12
- IC50 [1]: 9 nM
- IC50 [6]: 7700 nM

SMILES: NC(=O)c1cnc(N(CCc2ccccc2)[C@H]2CCCNC2)c2cc(-c3ccccc3)sc12
- IC50 [1]: 660 nM

SMILES: NC(=O)c1cnc(N[C@H]2CCCNC2)c2cc(-c3cccs3)sc12
- IC50 [1]: 15 nM
- solubility [2]: > 1000 µM
- intrinsic clearance [10]: 36 µL/min/mg
- intrinsic clearance (CLint) [11]: 9.1 µL/min/mg
- IC50 [6]: > 30000 nM

SMILES: Nc1ccn([C@@H]2O[C@H](CO)[C@@H](O)C2(F)F)c(=O)n1 [GEMCITABINE]
- GI50 [3]: 251 nM
- GI50 [4]: 840 nM
- GI50 [5]: 2080 nM

SMILES: C[C@@H]1NCCC[C@@H]1Nc1ncc(C(N)=O)c2sc(-c3ccccc3)cc12
- IC50 [1]: 69 nM
- IC50 [6]: 5900 nM

SMILES: NC(=O)c1cnc(N[C@H]2CCCNC2)c2cc(-c3ccsc3)sc12
- IC50 [1]: 6 nM
- solubility [2]: 980 µM (≈ 351 µg/mL)
- intrinsic clearance [10]: 72 µL/min/mg
- intrinsic clearance (CLint) [11]: 29 µL/min/mg
- IC50 [6]: 28000 nM

SMILES: NC(=O)c1cnc(N[C@H]2CCCNC2)c2cc(-n3ccnc3)sc12
- IC50 [1]: 24 nM

SMILES: NC(=O)c1cnc(N[C@H]2CCCNC2)c2cc(-c3cnn(Cc4ccccc4)c3)sc12
- IC50 [1]: 14 nM

SMILES: NC(=O)c1cnc(SC2CCCNC2)c2cc(-c3ccccc3)sc12 (racemic)
- IC50 [1]: 56 nM
- intrinsic clearance [10]: 11 µL/min/mg
- intrinsic clearance (CLint) [11]: < 5 µL/min/mg
- IC50 [6]: 4900 nM

SMILES: NC(=O)c1cnc(N[C@H]2CCCN[C@@H]2CCO)c2cc(-c3ccccc3)sc12 (racemic)
- IC50 [1]: 83 nM
- IC50 [6]: > 31600 nM
